PubChem BioAssay
Where “and” joins values, the source holds several entries; their conditions need not be identical. Equal entries are not always repeated. Calls of active or inactive are those of the source.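 The calls were made as follows, unless noted: active = viability at or under a set limit in both replicates, limit being median viability minus 3 SD (cut at about 48% in these data, passing the limit was not always enough); inconclusive = at or under the limit in just one replicate; inactive = at or above the limit in both replicates.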 Peptide text beside a SMILES is read from it. * marks the point of attachment. Boc = CC(C)(C)OC(=O)*

Tests used:
[1] = SK-BR-3 cell growth inhibitors, pilot screen, 24 h, human (AID 572;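 active = viability at or below 10% of carrier control in both of two separate runs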;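 also: compound exposure lasted between 18 and 24 h rather than exactly 24 h; 100% = carrier-treated control wells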); settings: SK-BR-3 viability, CellTiter-Glo luminescence, at 10 µM, stronger effect = lower value
[2] = HUVEC growth inhibition – cell-based, human, primary screen (AID 575;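 active = viability at or below 30% in both replicate assays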;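 also: 100% = median of untreated cell wells with 0.1% DMSO on each plate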); settings: HUVEC proliferation, CellTiter-Glo luminescence, 72 h; at 10 µM; stronger effect = lower value
Summary of the method: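 System – primary HUVEC, no more than 12 passages · Medium – Low-serum (2% FBS) EBM, supplemented · Times – 72 h exposure, 37 °C, 5% CO2, 30 min RT equilibration · Measured by – luminescent ATP assay · Read-out – % viability relative to median vehicle-well signal on each plate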

[3] = growth inhibitors of H69AR lung tumor, primary screen, human, duplicate replicates (AID 580); settings: H69AR lung tumor cells viability, ATP luminescence, 72 h; at 10 µM; stronger effect = lower value;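 also: 100% = mean luminescence of untreated wells and 0% = no signal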
[4] = reversal of MRP1-mediated doxorubicin resistance, pilot screen, H69AR cells, doxorubicin co-treatment (AID 601;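 active = viability loss from added drug above about 55%, and viability with drug at most 40%, in both replicates, limit read from the data, passing the limit was not always enough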); settings: CellTiter-Glo, 72 h, at 10 µM; for differential viability (reversal): stronger effect = higher value
[5] = 384-well plate pilot, post-Golgi transport modulator project, inhibition of yeast transport mutant growth (AID 636; in the data active = inhibition above about 31%); settings: absorbance 615 nm, about 18 h, stronger effect = higher value
[6] = growth suppression of yeast trafficking mutant, preliminary HTS, modulators of trafficking downstream of Golgi apparatus project, 1536-format plate, OD 615 nm (AID 637; in the data active = inhibition above about 30%); settings: yeast transport mutant growth, absorbance 615 nm, 18 h; stronger effect = higher value
[7] = H69AR cells + 2 uM doxorubicin, measured here: viability with 2 uM doxorubicin, stronger effect = lower value
[8] = H69AR cells, compound alone cytotoxicity

| SMILES | viability [1] | viability [2] | viability [3] | differential viability (reversal) ([4]; H69AR cells + 2 uM doxorubicin) | viability [4, 7] | viability [4, 8] | inhibition [5] | inhibition [6] |
| --- | --- | --- | --- | --- | --- | --- | --- | --- |
| Cn1c(C(=O)OCC(=O)NCC2CCCO2)cc2sccc21 (stereo not given) | 85% (inactive) | 113% (inactive) | 92.7% (inactive) | 3.19% (inactive) | 89.6% | 92.7% | -9.04% (inactive) | 2.9% (inactive) |
| Cc1ccc2cc(C(c3nnnn3C3CCCC3)N3CCN(c4ccc(F)cc4)CC3)c(=O)[nH]c2c1 (stereo not given) | 93% (inactive) | 101% (inactive) | 67.6% (inactive) | 8.08% (inactive) | 59.6% | 67.6% | -5.6% (inactive) | 1.27% (inactive) |
| COc1ccccc1N(CC(=O)NC1CCCC1)C(=O)CCC(=O)Nc1cc(C)on1 | 98% (inactive) | 102% (inactive) | 85.3% (inactive) | -1.76% (inactive) | 87.1% | 85.3% | -2% (inactive) | 9.82% (inactive) |
| Cc1cc(C(=O)COC(=O)c2n[nH]c3ccccc23)c(C)n1C | 83% (inactive) | 90.4% (inactive) | 88.6% (inactive) | 5.96% (inactive) | 82.6% | 88.6% | -9.18% (inactive) | -4% (inactive) |
| CCOC(=O)Nc1ccc(NS(=O)(=O)c2ccc(C)cc2)cc1 | 72% (inactive) | 86.6% (inactive) | 83.7% (inactive) | -12.3% (inactive) | 96.1% | 83.7% | 1.92% (inactive) | -7.42% (inactive) |
| CCN(CC)CCCN1C(=O)C(O)=C(C(C)=O)C1c1cccc(OC)c1 (stereo not given) | 97% (inactive) | 101% (inactive) | 93% (inactive) | 5.69% (inactive) | 87.3% | 93% | -3.51% (inactive) | -2.73% (inactive) |
| CC(C)CC(NC(=O)OC(C)(C)C)C(=O)NC(C(=O)N1CCCC1C(N)=O)C(C)C (stereo not drawn) (Boc-Leu-Val-Pro-NH2; configuration not given here) | 103% (inactive) | 101% (inactive) | 111% (inactive) | 17.5% (inactive) | 93.8% | 111% | 0.78% (inactive) | -4.1% (inactive) |
| O=C(NCc1nc2ccccc2[nH]1)c1ccc(Cl)c(S(=O)(=O)N2CCCC2)c1 | 99% (inactive) | 79.2% (inactive) | 96.8% (inactive) | -3.96% (inactive) | 101% | 96.8% | 0.55% (inactive) | -4.35% (inactive) |
| Cc1ccc2c(c1)C(O)(CC(=O)c1ccc3c(c1)OCO3)C(=O)N2 (stereo not given) | 78% (inactive) | 92.3% (inactive) | 94.3% (inactive) | 8.13% (inactive) | 86.2% | 94.3% | -4.11% (inactive) | -7.58% (inactive) |
| COc1nc(OC)nc(N2CCC(C(=O)NCc3cccs3)CC2)n1 | 93% (inactive) | 101% (inactive) | 91.9% (inactive) | -1.4% (inactive) | 93.3% | 91.9% | -5.32% (inactive) | -9.51% (inactive) |
| COc1ccc(Cn2nnnc2C(c2ccccn2)N2CCN(c3cc(Cl)ccc3C)CC2)cc1 (stereo not given) | 101% (inactive) | 73.1% (inactive) | 77.3% (inactive) | -7.71% (inactive) | 85% | 77.3% | -2.43% (inactive) | 31.6% (active) |
| CCCCOc1ccccc1C1C(C(N)=O)=C(C)Nc2nnnn21 (stereo not given) | 110% (inactive) | 98.3% (inactive) | 93.3% (inactive) | 6.69% (inactive) | 86.6% | 93.3% | -3.9% (inactive) | 0.82% (inactive) |
| COC(=O)Nc1ccc(S(=O)(=O)N2CCCCCC2)cc1 | 99% (inactive) | 93.7% (inactive) | 80.3% (inactive) | -10.7% (inactive) | 91% | 80.3% | -10.1% (inactive) | -2% (inactive) |
| CN(C)c1ccc(NC(=O)c2ccncc2)c2ccccc12 | 113% (inactive) | 108% (inactive) | 101% (inactive) | 5.85% (inactive) | 95.2% | 101% | -7.43% (inactive) | -0.73% (inactive) |
| CCCCOc1ccc(N(CC(=O)NC2CCCC2)C(=O)CCC(=O)Nc2ccccn2)cc1 | 101% (inactive) | 71.7% (inactive) | 69.4% (inactive) | 5% (inactive) | 64.4% | 69.4% | -1.3% (inactive) | 2.95% (inactive) |
| Cc1nc(C)n(C(C)CC(=O)O)n1 (stereo not given) | 103% (inactive) | 127% (inactive) | 103% (inactive) | 5.71% (inactive) | 97.2% | 103% | -4% (inactive) | 1.27% (inactive) |
| CCc1ccc(Nc2cc(=O)n(C3CCCCC3)c(=O)[nH]2)cc1 | 136% (inactive) | 44% (inactive) | 18.3% (active) | -32.1% (inactive) | 50.4% | 18.3% | -3.65% (inactive) | -13% (inactive) |
| Cc1nc2ccc(S(=O)(=O)NCC(=O)N3CCCCC3)cc2s1 | 116% (inactive) | 100% (inactive) | 87.4% (inactive) | 2.37% (inactive) | 85% | 87.4% | -2.99% (inactive) | 0.16% (inactive) |

| SMILES | viability [1] | viability [2] | viability [3] | differential viability (reversal) ([4]; H69AR cells + 2 uM doxorubicin) | viability [4, 7] | viability [4, 8] | inhibition [5] | inhibition [6] |
| --- | --- | --- | --- | --- | --- | --- | --- | --- |
| Cc1cccc(CC2CC(=O)N(c3ccccc3)C2=O)c1 (stereo not given) | 117% (inactive) | 101% (inactive) | 102% (inactive) | 10.5% (inactive) | 91.9% | 102% | -3.77% (inactive) | -5.9% (inactive) |
| Cc1cc(Br)c(S(=O)(=O)n2nnc3ccccc32)cc1C | 107% (inactive) | 101% (inactive) | 81.8% (inactive) | -4.02% (inactive) | 85.8% | 81.8% | -8.22% (inactive) | 5.09% (inactive) |
| Cc1cc(C(=O)COC(=O)CCc2nc3ccccc3s2)c(C)n1C | 94% (inactive) | 116% (inactive) | 101% (inactive) | -5.69% (inactive) | 107% | 101% | -3.7% (inactive) | -5.09% (inactive) |
| Cc1nnc(Nc2ccccn2)c2ccccc12 | 89% (inactive) | 81.1% (inactive) | 87.3% (inactive) | -2.5% (inactive) | 89.8% | 87.3% | 0.27% (inactive) | -4.84% (inactive) |
| O=C(O)COc1cccc(NC(=O)C2CCCO2)c1 (stereo not given) | 81% (inactive) | 102% (inactive) | 93.3% (inactive) | -10.7% (inactive) | 104% | 93.3% | 0.14% (inactive) | 10.9% (inactive) |
| O=C(NC1CC1)C1CCC(=O)N1C1CCCC1 (stereo not given) | 93% (inactive) | 102% (inactive) | 105% (inactive) | 16.3% (inactive) | 88.4% | 105% | -1.17% (inactive) | 0.33% (inactive) |
| COc1ccccc1N1CCN(C(=O)c2cc(-c3ccc(Cl)c(Cl)c3)on2)CC1 | 122% (inactive) | 70.4% (inactive) | 57.9% (inactive) | -6.66% (inactive) | 64.5% | 57.9% | -4.13% (inactive) | -1.82% (inactive) |
| CCOC(=O)c1cc2c(=O)n3cccc(C)c3nc2n(CC2CCCO2)c1=NC(C)=O (stereo not given) | 94% (inactive) | 109% (inactive) | 81.3% (inactive) | 61.6% (active) | 19.6% | 81.3% | -5.14% (inactive) | 0.91% (inactive) |
| CCN(CC)S(=O)(=O)c1ccc(NC(=O)Cn2cnc3ccccc3c2=O)cc1 | 87% (inactive) | 85.9% (inactive) | 93.8% (inactive) | 8.02% (inactive) | 85.8% | 93.8% | 0.96% (inactive) | -1.29% (inactive) |
| Cc1onc(-c2c(F)cccc2Cl)c1C(=O)Nc1nc2c(s1)CCCC2 | 109% (inactive) | 92.7% (inactive) | 77.3% (inactive) | -27% (inactive) | 104% | 77.3% | -3.29% (inactive) | -1.09% (inactive) |
| Cc1ccc(N(CC2=NCCN2)c2cccc(O)c2)cc1 | 85% (inactive) and 113% (inactive) | 84.3% (inactive) and 64.3% (inactive) | 98.5% (inactive) and 92.6% (inactive) | -1.66% (inactive) and 11.9% (inactive) | 100% and 80.7% | 98.5% and 92.6% | -1.43% (inactive) and 1.17% (inactive) | -3.17% (inactive) and 0.5% (inactive) |
| COc1ccc(CCNC(=O)CCN2C(=O)C3CC=CCC3C2=O)cc1OC (stereo not given) | 103% (inactive) | 91.9% (inactive) | 105% (inactive) | 12% (inactive) | 92.8% | 105% | -2.08% (inactive) | -1.97% (inactive) |
| Cc1ccccc1Nc1cc2ccccc2c(=O)[nH]1 | 95.5% (inactive) | 63.8% (inactive) | 102% (inactive) | 2.71% (inactive) | 99.5% | 102% | 4.61% (inactive) | 17.8% (inactive) |
| COc1ccc(-c2cc3ccc(OCc4nn[nH]n4)cc3oc2=O)cc1 | 104% (inactive) | 99.2% (inactive) | 102% (inactive) | 14.1% (inactive) | 87.5% | 102% | -6.58% (inactive) | 1.29% (inactive) |
| CCC(c1c(C)n(C)n(-c2ccccc2)c1=O)c1c(C)n(C)n(-c2ccccc2)c1=O | 78% (inactive) | 103% (inactive) | 100% (inactive) | 8.48% (inactive) | 91.5% | 100% | -5.21% (inactive) | 4.73% (inactive) |
| CCC1Oc2ccc(C)cc2N(CC(=O)NCCCN2CCCCC2CC)C1=O (stereo not given) | 99% (inactive) | 83.7% (inactive) | 87.5% (inactive) | -6.5% (inactive) | 93.9% | 87.5% | -0.78% (inactive) | -0.66% (inactive) |
| O=C(NCc1ccccc1)c1cc(-c2ccco2)on1 | 111% (inactive) | 100% (inactive) | 94% (inactive) | 16.6% (inactive) | 77.3% | 94% | -0.13% (inactive) | 4.59% (inactive) |
